Experimental data reported in ChEMBL document CHEMBL1122251, “4-(Aminoalkyl)-7-hydroxy-2(3H)-indolones, a novel class of potent presynaptic dopamine receptor agonists” (J Med Chem, 1983).

Tests used:
Canis familiaris [1] = test: Tested in vivo for change in maximal arterial pressure (MAP) in dog after intravenous dose of 30 mg/kg; assay type: functional, Canis lupus familiaris, Artery
Canis familiaris [2] = test: Tested in vivo for change in heart rate(HR) in dog after intravenous dose of 3 mg/kg; assay type: functional, Canis lupus familiaris
Dopamine receptor [3] = test: Tested in vitro for dopamine agonist activity in rabbit ear artery after at a dose of 3 mg/kg; assay type: functional, Oryctolagus cuniculus
Method in brief: (§1)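 Isolated perfused rabbit ear artery preparation, used to assess activation of presynaptic dopamine receptors.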

Canis familiaris [4] = test: Tested in vivo for change in maximal arterial pressure (MAP) in dog after intravenous dose of 30 (ug/kg)/min
Canis familiaris [5] = test: Tested in vivo for change in heart rate (HR) in dog after intravenous dose of 3 ug/kg; assay type: functional, Canis lupus familiaris
Canis familiaris [6] = test: Tested in vivo for change in maximal arterial pressure (MAP) in dog after intravenous dose of 3 ug/kg; assay type: functional, Canis lupus familiaris, Artery
Method in brief: (§2)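 Mean arterial blood pressure was recorded in dogs (N = 2) given the hydrobromide salt by intravenous infusion, dosed as (μg/kg)/min. Values are percent change from the control reading taken just before infusion. The minimum change counted as significant (p < 0.05) was ±5.2%.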

Canis familiaris [7] = test: Tested in vivo for change in maximal arterial pressure (MAP) in dog after intravenous dose of 30 ug/kg; assay type: functional, Canis lupus familiaris, Artery; method in brief: as §2
Canis familiaris [8] = test: Tested in vivo for change in maximal arterial pressure (MAP) in dog after intravenous dose of 300 ug/kg; assay type: functional, Canis lupus familiaris, Artery; method in brief: as §2
Canis familiaris [9] = test: Tested in vivo for change in heart rate (HR) in dog after intravenous dose of 30 ug/kg; assay type: functional, Canis lupus familiaris
Canis familiaris [10] = test: Tested in vivo for change in heart rate (HR) in dog after intravenous dose of 300 ug/kg; assay type: functional, Canis lupus familiaris
Dopamine receptor [11] = test: Tested in vitro for dopamine agonist activity in rabbit ear artery after at a dose of 3 ug/kg; assay type: functional, tissue-based, Oryctolagus cuniculus; method in brief: as §1
Dopamine receptor [12] = test: Tested in vitro for dopamine agonist activity in rabbit ear artery after at a dose of 0.3 mg/kg; assay type: functional, Oryctolagus cuniculus; design: dose 0.3 mg/kg
Canis familiaris [13] = test: Tested in vivo for change in heart rate (HR) in dog after intravenous dose of 30 (ug/kg)/min

**Q.** `CCCN(CCC)CCc1ccc(O)c(O)c1` was tested. Which Change (Canis familiaris [1]) did it give?
**A.** -17.7%

**Q.** What about the Change (Canis familiaris [2]) of the same molecule?
**A.** 1.5%

**Q.** What about the EC50 (Dopamine receptor [3]) of the same molecule?
**A.** 80 nM

**Q.** What about the Change (Canis familiaris [4]) of the same molecule?
**A.** -21.9%

**Q.** With `NCCc1ccc(O)c2c1CC(=O)N2` as the molecule, how does the Change (Canis familiaris [5]) read?
**A.** -2.9%

**Q.** And the Change (Canis familiaris [6])?
**A.** -10.6%

**Q.** And the Change (Canis familiaris [7])?
**A.** -16.1%

**Q.** And the Change (Canis familiaris [8])?
**A.** 62.6%

**Q.** And the Change (Canis familiaris [9])?
**A.** -2.9%

**Q.** And the Change (Canis familiaris [10])?
**A.** -15.8%

**Q.** What about the EC50 (Dopamine receptor [11]) of the same molecule?
**A.** 116 nM

**Q.** `C=CCN1CCc2c(cc(O)c(O)c2Cl)C(c2ccc(O)cc2)C1` (stereo unspecified) was tested. Which EC50 (Dopamine receptor [12]) did it give?
**A.** 122 nM

**Q.** What does the source list for `CCCN(CCC)CCc1ccc(O)c2c1CC(=O)N2` [SKF-89124A]?
**A.** Change (Canis familiaris [1]): 28.4%; EC50 (Dopamine receptor [12]): 1.8 nM; Change (Canis familiaris [13]): -6.9%; Change (Canis familiaris [4]): 28.4%
